Screens as filed in PubChem.
Shown are actives, neighbours in structure and some others; about 3.3% of the full set was active somewhere.
FXN GAA850 act: FXN promoter activators, primary screen, cell-based, luciferase luminescence, HEK293 lucGAA850 | HEK293 lucGAA850 FXN promoter luciferase reporter, 24 h; percent of 10 µM SAHA response | activation, % at 6 µM | hit rate 0.56% among 360,000 | AID 540364, 2011;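 active means activation above the average of all compounds screened plus 3 SD, cutoff fixed separately per campaign, cut at about 7.5% in these data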;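 further: 0% = DMSO wells and 100% = 10 µM SAHA wells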
ABCB6 inh 2: ABCB6 transporter inhibitors, primary screen, K562-ABCB6 cells, flow cytometry, MLPCN library. hit rate 0.19% among 360,000. fluorescence ratio to DMSO, % at 10 µM. AID 602162, 2011. K562-ABCB6 porphyrin accumulation, 1 h; stronger effect = lower value. ATP-binding cassette sub-family B member 6 (Homo sapiens), Q9NP58;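 active means fluorescence ratio to DMSO below 75%, the collection mean minus 3 SD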;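 further: signal is porphyrin accumulated inside mitochondria; 100% equals median channel fluorescence of DMSO control wells; lower ratio means ABCB6 inhibition with less porphyrin fluorescence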
AHR activator: AHR activators, primary screen, cell-based, luminescence, luciferase reporter, human; Aryl hydrocarbon receptor (Homo sapiens), P35869; AHR-responsive luciferase reporter cells; activation, % at 5 µM; hit rate 2.5% among 320,000; in the data active means activation above about 47%;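 further: 0% = vehicle wells and 100% = reference agonist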
Target sequence (P35869 whole entry, looked up): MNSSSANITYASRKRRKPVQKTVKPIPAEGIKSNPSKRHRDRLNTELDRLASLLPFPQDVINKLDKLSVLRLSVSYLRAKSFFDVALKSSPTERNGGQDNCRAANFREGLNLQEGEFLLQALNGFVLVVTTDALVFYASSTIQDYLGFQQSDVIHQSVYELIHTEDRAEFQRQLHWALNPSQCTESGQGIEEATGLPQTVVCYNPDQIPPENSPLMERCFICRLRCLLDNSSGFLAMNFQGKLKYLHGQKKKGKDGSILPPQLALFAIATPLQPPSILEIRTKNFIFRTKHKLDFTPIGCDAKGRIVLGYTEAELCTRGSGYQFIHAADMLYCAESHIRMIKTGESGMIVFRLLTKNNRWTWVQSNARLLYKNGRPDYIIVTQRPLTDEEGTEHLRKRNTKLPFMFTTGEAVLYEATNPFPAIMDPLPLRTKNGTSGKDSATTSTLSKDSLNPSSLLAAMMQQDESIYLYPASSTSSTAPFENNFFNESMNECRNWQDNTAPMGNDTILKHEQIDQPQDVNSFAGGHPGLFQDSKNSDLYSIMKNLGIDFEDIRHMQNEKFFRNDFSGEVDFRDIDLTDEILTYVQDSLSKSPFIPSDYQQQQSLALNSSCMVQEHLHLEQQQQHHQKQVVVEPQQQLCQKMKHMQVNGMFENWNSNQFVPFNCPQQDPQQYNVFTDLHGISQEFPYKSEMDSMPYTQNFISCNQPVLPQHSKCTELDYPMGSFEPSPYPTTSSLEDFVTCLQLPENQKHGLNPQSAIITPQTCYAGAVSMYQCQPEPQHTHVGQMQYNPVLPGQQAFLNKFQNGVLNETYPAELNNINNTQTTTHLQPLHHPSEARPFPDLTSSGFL
STAT3 act-1: IL-6 driven STAT3 reporter potentiators, primary screen, U3A cells, luciferase, luminescence, MLSCN library; IL-6 STAT3-luciferase reporter; 100% = signal with IL-6 EC80 alone; activation (% of control), % at 5.6 µM; hit rate 0.91% among 190,000;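 active means activation above the screen-wide mean of compound activation plus 3 SD, cut at about 130% in these data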;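 further: 0% = background luminescence of wells with medium and substrate only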
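Material: human STAT1-deficient U3A cells with stable STAT3-luciferase reporter / Probe or stimulus: IL-6 stimulus at 33 ng/mL final / Schedule: 1 h compound pre-exposure, 6 h IL-6 stimulation, 37 °C / Technique: luminescence / Read-out basis: percent of IL-6-only median luminescence / Control set: IL-6-only high control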
STAT3 act-2: STAT3 reporter potentiators, retest of hits, confirmation, U3A cells, luciferase, luminescence | shares compounds with STAT3 act-1 | IL-6 potentiation; U3A cells lack STAT1; 100 means same as IL-6 alone | potentiation (% of control), % at 5.7 µM | hit rate 64% among 1,200 | AID 1267, 2008;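 active means percent activation of the STAT3 luciferase reporter above a set limit taken from the earlier primary screen, cut at about 130% in these data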;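 further: 0% = background signal of medium plus substrate and 100% = median of IL-6 with DMSO wells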
NFkB act 2: NF-kB reporter activators in human cells, counter-screen for STAT3 activator project | NF-kappaB reporter activation | shares compounds with STAT3 act-1 | activation (% of control), % at 5.7 µM | hit rate 11% among 1,200; in the data active means activation above about 120%;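 further: reporter induced by TNF-alpha stimulation; 100% = median of stimulated DMSO wells and 0% = no signal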
STAT1 act: STAT1 reporter activators, IFN-gamma induced, counter-screen for STAT3 activator project, cell-based, NIH 3T3, luciferase luminescence. shares compounds with STAT3 act-1. activation (% of control), % at 5.7 µM. hit rate 13% among 1,200. NIH 3T3 STAT1-luciferase reporter;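 active means activation above the solvent-only control well mean plus 3 SD, set per screening run, cut at about 120% in these data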;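 further: 100% = IFN-gamma with DMSO median signal so 100% means no change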
Active calls of the source: *.

Results for CCC(CC)NC(=O)Cc1ccccc1[N+](=O)[O-] ?
FXN GAA850 act: -1; ABCB6 inh 2: 98; AHR activator: 26; STAT3 act-1: 138*; STAT3 act-2: 140*; NFkB act 2: 108; STAT1 act: 97

How did Cc1cc(C)cc(N2C(N)=NC(N)=NC2c2ccccc2F)c1 (stereo not drawn) do in these assays?
FXN GAA850 act: -2; ABCB6 inh 2: 97; AHR activator: 2

Results for O=C(NC1CCCCC1)C(c1ccc(O)cc1)N(CC1CCCO1)C(=O)C1COc2ccccc2O1 (stereo not drawn) ?
FXN GAA850 act: -4; ABCB6 inh 2: 92; AHR activator: 1; STAT3 act-1: 105

What do the screens show for `C=CCn1c(SCC)nc2sc3c(c2c1=O)CCc1ccccc1-3`?
FXN GAA850 act: 3; ABCB6 inh 2: 95; AHR activator: 18; STAT3 act-1: 137*; STAT3 act-2: 113; NFkB act 2: 104; STAT1 act: 100

What do the screens show for `COc1ccc(CCC(=O)NC2=NCCS2)cc1OC`?
FXN GAA850 act: -2; ABCB6 inh 2: 91; AHR activator: 0; STAT3 act-1: 103

How did Cn1nc(-c2ccccc2)c2nc3ccccc3nc21 do in these assays?
FXN GAA850 act: -1; ABCB6 inh 2: 106; AHR activator: 45; STAT3 act-1: 150*; STAT3 act-2: 140*; NFkB act 2: 105; STAT1 act: 93

What do the screens show for `CC(=O)Nc1ccc(S(=O)(=O)Nc2nc3ccccc3nc2Nc2ccc3ccccc3c2)cc1`?
FXN GAA850 act: 0; ABCB6 inh 2: 108; AHR activator: 39; STAT3 act-1: 152*; STAT3 act-2: 152*; NFkB act 2: 117; STAT1 act: 113

How did COc1cc2c(C(=O)N3CCN(C)CC3)c(C)oc2cc1Br do in these assays?
FXN GAA850 act: 0; ABCB6 inh 2: 102; AHR activator: 2; STAT3 act-1: 93

What do the screens show for `Cn1cccc1C(=O)OCC(=O)Nc1ccc2c(c1)OCCO2`?
FXN GAA850 act: -1; ABCB6 inh 2: 93; AHR activator: 2

What do the screens show for `COc1cc(OC)c(NC(=O)c2ccc(F)cc2)cc1Cl`?
FXN GAA850 act: 1; ABCB6 inh 2: 99; AHR activator: 2; STAT3 act-1: 89

How did Cc1ccc(N(C)S(=O)(=O)c2cccc(C(=O)NNC(=O)c3ccncc3)c2)cc1 do in these assays?
FXN GAA850 act: 1; ABCB6 inh 2: 104; AHR activator: 0

How did COc1cccc(OC)c1C(=O)NC(=S)Nc1ccc2c(c1)Cc1ccccc1-2 do in these assays?
FXN GAA850 act: 3; ABCB6 inh 2: 98; AHR activator: 15; STAT3 act-1: 150*; STAT3 act-2: 131; NFkB act 2: 101; STAT1 act: 100

How did CN(C)c1ccc(P(=O)(Nc2cccc(C(F)(F)F)c2)N2CCOCC2)c(NC(=O)c2cccs2)c1 (stereo not drawn) do in these assays?
FXN GAA850 act: -2; ABCB6 inh 2: 92; AHR activator: 16; STAT3 act-1: 140*; STAT3 act-2: 131; NFkB act 2: 96; STAT1 act: 99

What do the screens show for `Cc1ccc(NC(=O)CNC(=O)c2ccc(Br)o2)nc1`?
FXN GAA850 act: 3; ABCB6 inh 2: 96; AHR activator: 11

How did Cc1ccc(C(=O)N2CCN3C(=O)c4ccccc4C23c2ccccc2)cc1 (stereo not drawn) do in these assays?
FXN GAA850 act: 0; ABCB6 inh 2: 100; AHR activator: 2; STAT3 act-1: 159*; STAT3 act-2: 111; NFkB act 2: 102; STAT1 act: 101

How did Cc1cc(C)nc(N/N=C/c2ccccc2OCc2cccc(Br)c2)n1 do in these assays?
FXN GAA850 act: -2; ABCB6 inh 2: 91; AHR activator: 15; STAT3 act-1: 92

How did O=C(Cc1c[nH]c2ccccc12)OCC(=O)c1ccccc1 do in these assays?
FXN GAA850 act: 2; ABCB6 inh 2: 94; AHR activator: 14; STAT3 act-1: 136*; STAT3 act-2: 132; NFkB act 2: 104; STAT1 act: 93

How did Cc1ccc(C(=O)O/N=C(\N)c2ccccn2)c(Cl)c1 do in these assays?
FXN GAA850 act: -12; ABCB6 inh 2: 100; AHR activator: -2

Results for CCOC(=O)Cc1csc(SCC(=O)NC2CCS(=O)(=O)C2)n1 (stereo not drawn) ?
FXN GAA850 act: 1; ABCB6 inh 2: 99; AHR activator: -1

What do the screens show for `COc1ccc(N2CCN(CC(=O)c3ccc(Cl)cc3)CC2)cc1`?
FXN GAA850 act: 0; ABCB6 inh 2: 99; AHR activator: 10

How did COc1cc(C)ccc1N(CCCN1C(=O)c2cccc3cccc(c23)C1=O)C(=O)c1cccs1 do in these assays?
FXN GAA850 act: 0; ABCB6 inh 2: 86; AHR activator: 43; STAT3 act-1: 101

Results for COC(=O)C1CCN(C(=O)COC(=O)Cc2c[nH]c3ccccc23)CC1 ?
FXN GAA850 act: 1; ABCB6 inh 2: 107; AHR activator: 17; STAT3 act-1: 140*; STAT3 act-2: 131; NFkB act 2: 100; STAT1 act: 94

What do the screens show for `CN(C)c1ccc(C(CNC(=O)c2ccccc2F)c2c[nH]c3ccccc23)cc1` (stereo not drawn)?
FXN GAA850 act: 0; ABCB6 inh 2: 109; AHR activator: 30; STAT3 act-1: 116

What do the screens show for `CCOC(=O)N1CCN(C(=O)c2ccc3nc4ccsc4c(=O)n3c2)CC1`?
FXN GAA850 act: 0; ABCB6 inh 2: 99; AHR activator: 16; STAT3 act-1: 137*; STAT3 act-2: 134*; NFkB act 2: 100; STAT1 act: 100

What do the screens show for `Cc1ccc(/C=N/NC(=S)N2CCOCC2)cc1`?
FXN GAA850 act: 6; ABCB6 inh 2: 103; AHR activator: 8; STAT3 act-1: 113

How did Cc1nnc(Nc2ccc(F)cc2)c2ccccc12 do in these assays?
FXN GAA850 act: 2; ABCB6 inh 2: 100; AHR activator: 42

Results for CCS(=O)(=O)Nc1ccc(C2=NN(S(C)(=O)=O)C(c3cccs3)C2)cc1 (stereo not drawn) ?
FXN GAA850 act: 2; ABCB6 inh 2: 101; AHR activator: 18; STAT3 act-1: 137*; STAT3 act-2: 125; NFkB act 2: 101; STAT1 act: 102
